The results in this text go back to ChEMBL document CHEMBL1938329, “The discovery of potent, selective, and orally active pyrazoloquinolines as PDE10A inhibitors for the treatment of Schizophrenia” (Bioorg Med Chem Lett, 2012).

The Ki is a measure of affinity in units of concentration, obtained from inhibition or displacement. By AUC(0-t) is commonly meant the area under the concentration-time curve up to a stated or last time point. One may read the inhibition as the drop in the measured response relative to a control, in per cent. Read a low inhibition as little suppression. As usually defined, the IC50 is the concentration at which inhibition is half-maximal.

SMILES strings stand for the structures.

Data set [1] is described as follows: Plasma protein binding in rat. The format is ADME, cell-free. Conditions: read-out: PPB (converted).
The next data set has as its target Phosphodiesterase 1 (Homo sapiens, UniProt P54750+Q01064+Q14123). As to the kind of experiment: Inhibition of recombinant human PDE1 using [3H]cAMP as substrate by scintillation proximity assay. The format is protein assay. The method in brief:
(§1)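 Scintillation proximity assay with [³H]cAMP as substrate, measuring hydrolysis of cAMP to AMP by recombinant human PDEs 1–11. Ki values are means of at least two experiments.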

Data set [2] deals with cGMP-dependent 3',5'-cyclic phosphodiesterase (Homo sapiens, UniProt O00408). Description: Inhibition of recombinant human PDE2 using [3H]cAMP as substrate by scintillation proximity assay. The method in brief:
as §1
(In general: In a scintillation proximity assay essentially only radioactivity close to the scintillant gives light.)

A short description of data set [3]: AUC (0 to 6 hrs) in rat at 10 mg/kg, po. The class given is ADME, organism-based. Details: time < 6 hr, dose 10 mg/kg, route oral. The note with it: plasma. The method in brief:
(§2)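 Rat cassette-accelerated rapid screen, 10 mg/kg oral. Plasma exposure measured over 0–6 h. Brain drug concentration taken at 6 h. Brain/plasma ratio is brain over plasma drug concentration at 6 h.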

The target in the next data set is Phosphodiesterase 3 (Homo sapiens, UniProt Q14432+Q13370). Description: Inhibition of recombinant human PDE3 using [3H]cAMP as substrate by scintillation proximity assay. The format is protein assay. The method in brief: as §1
Data set [4] can be described thus: Drug uptake in rat brain at 10 mg/kg, po after 6 hrs. The class given is ADME, organism-based. Also noted: dose 10 mg/kg, route oral. The note with it: read-out: Drug uptake. The method in brief: as §2
For data set [5], the target named is Dual 3',5'-cyclic-AMP and -GMP phosphodiesterase 11A (Homo sapiens, UniProt Q9HCR9). As to the kind of experiment: Inhibition of recombinant human PDE11 using [3H]cAMP as substrate by scintillation proximity assay. The method in brief:
as §1

For the next data set, the target named is Phosphodiesterase 6. Description: Inhibition of recombinant human PDE6 using [3H]cAMP as substrate by scintillation proximity assay. The format is protein assay. The method in brief: as §1
For data set [6], the target named is cGMP-specific 3',5'-cyclic phosphodiesterase (Homo sapiens, UniProt O76074). Description: Inhibition of recombinant human PDE5A using [3H]cAMP as substrate by scintillation proximity assay. The method in brief:
as §1

Data set [7] can be described thus: Ratio of drug level in brain to plasma in rat at 10 mg/kg, po at 6 hrs. The class given is ADME, organism-based. Details: dose 10 mg/kg, route oral. Conditions: read-out: BPR. The method in brief:
as §2

Data set [8] concerns the target 5-hydroxytryptamine receptor 1B (Homo sapiens) (UniProt P28222). As to the kind of experiment: Inhibition of 5HT1b at 10 uM.
In data set [9] the target is High affinity cGMP-specific 3',5'-cyclic phosphodiesterase 9A (Homo sapiens, UniProt O76083). Description: Inhibition of recombinant human PDE9 using [3H]cAMP as substrate by scintillation proximity assay. The method in brief:
as §1

Another data set concerns the target Phosphodiesterase 4 (Homo sapiens, UniProt P27815+Q08499+Q07343+Q08493). Description: Inhibition of recombinant human PDE4 using [3H]cAMP as substrate by scintillation proximity assay. The format is protein assay. The method in brief: as §1
Data set [10] deals with T1, 5-hydroxytryptamine receptor 3A (Homo sapiens) (UniProt P46098).
T1 sequence (whole entry): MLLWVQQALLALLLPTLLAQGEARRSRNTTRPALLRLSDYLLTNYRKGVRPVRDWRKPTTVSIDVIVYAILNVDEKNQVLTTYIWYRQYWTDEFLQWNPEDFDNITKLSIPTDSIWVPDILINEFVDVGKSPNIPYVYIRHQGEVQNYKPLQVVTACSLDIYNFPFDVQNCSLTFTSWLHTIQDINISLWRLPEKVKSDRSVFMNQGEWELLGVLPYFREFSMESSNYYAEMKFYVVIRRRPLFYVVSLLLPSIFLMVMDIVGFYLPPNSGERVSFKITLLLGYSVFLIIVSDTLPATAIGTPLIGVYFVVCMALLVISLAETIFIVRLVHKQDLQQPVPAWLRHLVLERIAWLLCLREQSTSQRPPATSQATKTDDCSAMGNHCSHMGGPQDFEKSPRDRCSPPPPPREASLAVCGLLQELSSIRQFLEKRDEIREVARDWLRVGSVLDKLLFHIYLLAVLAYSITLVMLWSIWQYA
Description: Inhibition of 5HT3 at 10 uM.

The next data set addresses Phosphodiesterase 8 (Homo sapiens, UniProt O95263+O60658). As to the kind of experiment: Inhibition of recombinant human PDE8 using [3H]cAMP as substrate by scintillation proximity assay. The format is protein assay. The method in brief: as §1
For the next data set, the target named is Phosphodiesterase 7 (Homo sapiens, UniProt Q13946+Q9NP56). As to the kind of experiment: Inhibition of recombinant human PDE7 using [3H]cAMP as substrate by scintillation proximity assay. The format is protein assay. The method in brief: as §1
In data set [11] the target is 5-hydroxytryptamine receptor 7 (Homo sapiens) (UniProt P34969). Description: Inhibition of 5HT7 at 10 uM.
Sequence of 5-hydroxytryptamine receptor 7 (Homo sapiens) (P34969 whole entry, canonical isoform): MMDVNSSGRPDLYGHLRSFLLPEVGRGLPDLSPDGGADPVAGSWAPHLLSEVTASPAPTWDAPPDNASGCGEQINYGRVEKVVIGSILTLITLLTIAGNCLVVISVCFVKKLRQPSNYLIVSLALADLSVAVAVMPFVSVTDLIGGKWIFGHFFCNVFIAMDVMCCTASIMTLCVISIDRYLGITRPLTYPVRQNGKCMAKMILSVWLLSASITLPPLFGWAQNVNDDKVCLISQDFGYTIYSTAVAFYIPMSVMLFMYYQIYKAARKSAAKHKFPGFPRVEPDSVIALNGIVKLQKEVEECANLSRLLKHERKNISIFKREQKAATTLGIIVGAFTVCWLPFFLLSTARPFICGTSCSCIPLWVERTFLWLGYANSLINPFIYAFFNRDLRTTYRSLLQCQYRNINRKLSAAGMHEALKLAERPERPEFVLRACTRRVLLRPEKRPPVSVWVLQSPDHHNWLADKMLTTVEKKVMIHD
In data set [12] the target is Casein kinase I isoform delta (Homo sapiens, UniProt P48730). Description: Inhibition of CK1delta.
Sequence of Casein kinase I isoform delta (P48730 whole entry, canonical isoform): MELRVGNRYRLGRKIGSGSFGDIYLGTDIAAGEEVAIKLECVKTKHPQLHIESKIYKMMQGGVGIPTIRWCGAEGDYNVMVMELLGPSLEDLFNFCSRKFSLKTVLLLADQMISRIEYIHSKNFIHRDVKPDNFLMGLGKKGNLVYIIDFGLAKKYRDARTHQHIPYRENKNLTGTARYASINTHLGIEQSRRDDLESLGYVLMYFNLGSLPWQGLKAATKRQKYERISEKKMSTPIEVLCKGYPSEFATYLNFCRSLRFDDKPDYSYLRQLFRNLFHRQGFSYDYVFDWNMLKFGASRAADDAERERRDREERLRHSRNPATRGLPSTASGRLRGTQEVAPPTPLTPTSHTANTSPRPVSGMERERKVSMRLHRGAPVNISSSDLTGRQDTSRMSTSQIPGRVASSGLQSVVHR

Sequence of High affinity cGMP-specific 3',5'-cyclic phosphodiesterase 9A (O76083 whole entry): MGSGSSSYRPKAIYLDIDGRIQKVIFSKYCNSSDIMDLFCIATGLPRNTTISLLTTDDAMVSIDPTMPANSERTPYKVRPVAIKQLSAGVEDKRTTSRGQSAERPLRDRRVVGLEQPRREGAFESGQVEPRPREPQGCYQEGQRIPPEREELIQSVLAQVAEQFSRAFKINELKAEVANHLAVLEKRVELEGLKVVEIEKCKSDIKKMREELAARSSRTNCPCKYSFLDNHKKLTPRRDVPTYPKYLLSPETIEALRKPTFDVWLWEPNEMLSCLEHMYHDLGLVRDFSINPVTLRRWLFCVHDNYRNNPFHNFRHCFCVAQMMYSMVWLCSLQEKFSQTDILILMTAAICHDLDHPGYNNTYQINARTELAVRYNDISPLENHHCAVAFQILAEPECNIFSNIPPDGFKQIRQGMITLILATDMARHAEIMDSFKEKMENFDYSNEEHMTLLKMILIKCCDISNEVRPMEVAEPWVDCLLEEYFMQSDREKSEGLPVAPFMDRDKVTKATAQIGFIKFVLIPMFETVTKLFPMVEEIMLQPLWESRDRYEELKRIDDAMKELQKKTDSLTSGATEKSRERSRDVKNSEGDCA
Sequence of cGMP-dependent 3',5'-cyclic phosphodiesterase (O00408 whole entry): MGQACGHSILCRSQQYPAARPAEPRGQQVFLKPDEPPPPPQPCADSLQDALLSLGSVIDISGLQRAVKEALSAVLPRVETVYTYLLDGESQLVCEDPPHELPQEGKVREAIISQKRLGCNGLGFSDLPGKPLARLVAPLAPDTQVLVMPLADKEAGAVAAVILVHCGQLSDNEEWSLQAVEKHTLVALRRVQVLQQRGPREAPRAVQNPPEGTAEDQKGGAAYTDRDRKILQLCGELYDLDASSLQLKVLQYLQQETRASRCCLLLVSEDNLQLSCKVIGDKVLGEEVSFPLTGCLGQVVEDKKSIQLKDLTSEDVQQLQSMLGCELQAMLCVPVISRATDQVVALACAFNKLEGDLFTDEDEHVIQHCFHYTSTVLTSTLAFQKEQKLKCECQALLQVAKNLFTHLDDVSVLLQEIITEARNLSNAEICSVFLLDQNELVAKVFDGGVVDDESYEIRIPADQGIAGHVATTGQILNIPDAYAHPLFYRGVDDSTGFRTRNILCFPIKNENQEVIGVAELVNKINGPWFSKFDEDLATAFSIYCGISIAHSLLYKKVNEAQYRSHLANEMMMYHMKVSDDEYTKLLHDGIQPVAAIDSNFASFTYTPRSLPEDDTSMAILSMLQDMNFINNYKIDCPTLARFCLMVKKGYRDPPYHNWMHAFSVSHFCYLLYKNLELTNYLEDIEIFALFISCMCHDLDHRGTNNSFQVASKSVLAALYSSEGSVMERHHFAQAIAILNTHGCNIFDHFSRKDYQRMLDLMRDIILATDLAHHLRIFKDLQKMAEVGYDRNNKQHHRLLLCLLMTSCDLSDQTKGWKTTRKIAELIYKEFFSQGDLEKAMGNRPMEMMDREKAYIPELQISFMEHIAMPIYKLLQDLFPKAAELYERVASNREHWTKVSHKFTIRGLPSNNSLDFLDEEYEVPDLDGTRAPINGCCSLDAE
Sequence of 5-hydroxytryptamine receptor 1B (Homo sapiens) (P28222 whole entry): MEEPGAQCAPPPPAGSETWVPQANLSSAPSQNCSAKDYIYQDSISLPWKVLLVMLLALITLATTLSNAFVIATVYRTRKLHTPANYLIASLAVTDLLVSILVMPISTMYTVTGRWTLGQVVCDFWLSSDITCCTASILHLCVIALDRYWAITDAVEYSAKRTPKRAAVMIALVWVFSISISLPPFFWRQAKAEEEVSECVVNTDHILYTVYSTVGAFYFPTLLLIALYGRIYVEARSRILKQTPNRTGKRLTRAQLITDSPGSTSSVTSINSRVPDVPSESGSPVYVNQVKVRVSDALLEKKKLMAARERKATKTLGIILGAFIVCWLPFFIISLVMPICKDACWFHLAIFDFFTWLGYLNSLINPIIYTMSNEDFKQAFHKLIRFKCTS
Sequence of Dual 3',5'-cyclic-AMP and -GMP phosphodiesterase 11A (Q9HCR9 whole entry): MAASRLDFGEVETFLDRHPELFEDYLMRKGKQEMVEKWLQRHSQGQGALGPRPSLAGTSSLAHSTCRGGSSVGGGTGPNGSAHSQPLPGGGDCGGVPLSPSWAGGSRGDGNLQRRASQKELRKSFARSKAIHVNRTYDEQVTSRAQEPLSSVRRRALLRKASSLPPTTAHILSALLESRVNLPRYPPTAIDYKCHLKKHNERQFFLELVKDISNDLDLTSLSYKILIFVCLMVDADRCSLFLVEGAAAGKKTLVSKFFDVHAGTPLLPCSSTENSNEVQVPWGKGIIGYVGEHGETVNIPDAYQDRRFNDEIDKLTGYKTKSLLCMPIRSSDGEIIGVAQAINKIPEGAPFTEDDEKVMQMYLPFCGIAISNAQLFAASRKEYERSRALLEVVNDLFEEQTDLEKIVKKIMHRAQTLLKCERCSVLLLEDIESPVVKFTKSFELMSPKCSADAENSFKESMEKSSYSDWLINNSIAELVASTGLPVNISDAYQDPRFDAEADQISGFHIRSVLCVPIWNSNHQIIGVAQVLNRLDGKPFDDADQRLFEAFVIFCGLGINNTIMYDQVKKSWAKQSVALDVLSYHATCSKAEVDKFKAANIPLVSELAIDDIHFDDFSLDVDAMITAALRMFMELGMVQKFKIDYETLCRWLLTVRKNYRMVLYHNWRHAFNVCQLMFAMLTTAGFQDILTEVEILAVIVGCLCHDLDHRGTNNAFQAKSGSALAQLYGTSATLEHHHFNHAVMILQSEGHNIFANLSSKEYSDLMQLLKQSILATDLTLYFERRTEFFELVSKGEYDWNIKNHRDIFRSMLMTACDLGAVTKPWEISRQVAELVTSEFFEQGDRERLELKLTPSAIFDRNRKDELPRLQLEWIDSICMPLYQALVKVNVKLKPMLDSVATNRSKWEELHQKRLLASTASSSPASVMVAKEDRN

As for `COc1cc(C)c2nc3[nH]nc(C)c3c(N3CCNCC3)c2c1`, in [1], the fraction unbound was 0.16. The Ki entry at Phosphodiesterase 1 is “>= 770 nM”; in [2], no less than 770 nM; at Phosphodiesterase 3, “>= 770 nM”; in [5] it was no less than 770 nM; at Phosphodiesterase 6 it was “>= 770 nM”; in [6], greater than 100000 nM. Moreover, the Ki in [9] is no less than 770 nM; on Phosphodiesterase 4 it was “>= 770 nM”; at Phosphodiesterase 8 it was “>= 770 nM”; at Phosphodiesterase 7, “>= 770 nM”. This compound also yielded an AUC(0-t) at 6 h in [3] of 3.3 µM·h. Besides, in data set [4], the concentration at 6 h was determined as 123 ng/g. Moreover, in [7], the Kp at 6 h came out at 1.2. The inhibition in data set [8], in data set [10] and in [11] was 54% each time. For the same compound, half-maximal inhibition in data set [12] (IC50) required 320 nM.
